Most compounds without a hit are left out; they make up all but 1.5% or so of the library.
FLuc stim CS = affects firefly luciferase, flagging false hits in luciferase stimulation screens | 200,000 tested, under 10 active | P08659 | ATPlite luciferase biochemical, luminescence, 10 min; 0 = ATP-free wells, 1 = DMSO control | activation factor at 10 µM;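 active = luciferase activation factor, scaled between plate controls, of at least 2 with compound at 10 µM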
Target sequence (P08659 whole entry, looked up): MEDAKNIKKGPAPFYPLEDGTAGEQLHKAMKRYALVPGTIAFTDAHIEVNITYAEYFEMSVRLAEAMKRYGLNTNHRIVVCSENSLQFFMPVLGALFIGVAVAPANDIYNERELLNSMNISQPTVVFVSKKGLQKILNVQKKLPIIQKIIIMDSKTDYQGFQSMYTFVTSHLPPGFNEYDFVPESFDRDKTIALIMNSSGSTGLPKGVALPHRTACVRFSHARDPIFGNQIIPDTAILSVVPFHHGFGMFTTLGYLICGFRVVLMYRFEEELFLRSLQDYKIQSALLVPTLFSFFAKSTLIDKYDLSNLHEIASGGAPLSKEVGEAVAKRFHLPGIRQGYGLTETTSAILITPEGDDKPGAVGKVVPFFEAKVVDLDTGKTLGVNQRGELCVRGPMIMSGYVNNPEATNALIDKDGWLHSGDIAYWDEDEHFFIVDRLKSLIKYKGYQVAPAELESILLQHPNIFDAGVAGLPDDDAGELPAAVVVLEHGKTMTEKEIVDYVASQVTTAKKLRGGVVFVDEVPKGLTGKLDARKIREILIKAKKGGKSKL
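Material: Luciferase/luciferin reagent mix | Doses: Test compounds dosed from 2 mM stocks in 100% DMSO | Timing: 10 min incubation after luciferase reagent addition, room temperature | Measured by: Luminescence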
PPC-1+TRAIL kill = compounds killing PPC-1 cancer cells with TRAIL present (potentiator screen, no TRAIL-free arm); PPC-1 cells + TRAIL, ATPLite viability luminescence; cell killing (% activity), % at 4 µM or 5 µM; 0.41% of 220,000 active; AID 1443;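 active = cell killing above 50% in the first pass at 4 µM, then a duplicate retest at 5 µM averaging 50% or more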;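 also: plate controls were cells with TRAIL plus DMSO for no effect and medium-only wells lacking cells for full effect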
FLuc inh counter = Photinus pyralis luciferase inhibition counter-screen. ATPLite firefly luciferase biochemical luminescence, 10 min. P08659. inhibition, % at 10 µM. 1.5% of 200,000 active;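 active = inhibition above about 50% when tested at 10 µM, limit read from the data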
TRAIL sens C8 = sensitizes caspase-8 expressing cells to TRAIL; NB7+C8 cells + TRAIL, ATPlite viability luminescence; 1% of 360,000 active; AID 624354; inhibition (viability loss, TRAIL sensitization), % at 10 µM;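 active = compounds causing at least 50% loss of cell viability in the single-dose screen, relative to plate controls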
PPC1 cytotox = kills PPC-1 cells | cytotoxicity, % at 5 µM | 50% of 1,200 active | shares compounds with PPC-1+TRAIL kill | PPC-1 viability, ATPlite luminescence, overnight;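 active = reconfirmed compounds whose average cytotoxicity reaches 50% or more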;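 also: 0% = DMSO-treated cells and 100% = wells holding medium but no cells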
The depositor's hits bear a star.

What do the screens show for `Cc1sc(=NC(=O)c2ccco2)n(C)c1-c1ccccc1`?
FLuc stim CS: 0.1; PPC-1+TRAIL kill: 75.5*; FLuc inh counter: 91.2*; TRAIL sens C8: 78.1*; PPC1 cytotox: 73.8*

What do the screens show for `Cc1cnc(NC(=O)c2cc3ccccc3o2)s1`?
FLuc stim CS: 0.1; PPC-1+TRAIL kill: 50.6*; FLuc inh counter: 88.7*; TRAIL sens C8: 35.6; PPC1 cytotox: 54.5*

Results for O=C1C=C(Nc2ccccc2)c2ccccc2C1=O ?
FLuc stim CS: 1; PPC-1+TRAIL kill: 1.6; FLuc inh counter: -1.3; TRAIL sens C8: 34.2

What do the screens show for `O=C(Nc1ccc2c(c1)OCCO2)c1cncc(Br)c1`?
FLuc stim CS: 0.3; PPC-1+TRAIL kill: 29.7; FLuc inh counter: 65.0*; TRAIL sens C8: 41.7; PPC1 cytotox: 31.5

How did C/C(=N\NC(=O)c1n[nH]c2c1CCC2)c1cccs1 do in these assays?
PPC-1+TRAIL kill: 67.9*; TRAIL sens C8: 79.8*; PPC1 cytotox: 67.4*

What do the screens show for `CC(C)(C)c1ccc(-c2cc(C(=O)NNC(=O)Nc3ccccc3)c3ccccc3n2)cc1`?
FLuc stim CS: 0.2; PPC-1+TRAIL kill: 64.5*; FLuc inh counter: 77.3*; TRAIL sens C8: 68.4*; PPC1 cytotox: 60.6*

Results for CCCn1c(C)cc(C(=O)COC(=O)c2ccc(Cl)c(S(=O)(=O)N3CCCC3)c2)c1C ?
FLuc stim CS: 0.7; PPC-1+TRAIL kill: 8.0; FLuc inh counter: 32.1; TRAIL sens C8: 5.6

What do the screens show for `O=C(c1ccccc1)c1ncc[nH]1`?
TRAIL sens C8: 0.1

How did Cc1cnc(NC(=O)c2sc3ccccc3c2Cl)s1 do in these assays?
FLuc stim CS: 0.1; PPC-1+TRAIL kill: 70.0*; FLuc inh counter: 93.2*; TRAIL sens C8: 81.7*; PPC1 cytotox: 67.6*

What do the screens show for `CCc1ccc(C(=O)Nc2nnn(CC)n2)cc1`?
FLuc stim CS: 0.1; PPC-1+TRAIL kill: 63.4*; FLuc inh counter: 86.7*; TRAIL sens C8: 65.5*; PPC1 cytotox: 56.9*

Results for COc1ccc(NC(=O)c2nc3ccccc3s2)cc1 ?
FLuc stim CS: 0.4; PPC-1+TRAIL kill: 36.0; FLuc inh counter: 60.9*; TRAIL sens C8: 46.4; PPC1 cytotox: 39.0

How did CC(=O)Nc1ccc(C(=O)N/N=C/c2ccc(F)cc2)cc1 do in these assays?
FLuc stim CS: 1; PPC-1+TRAIL kill: 2.9; FLuc inh counter: 3.7; TRAIL sens C8: 0.5

How did c1ccn(-c2ncnc3sc4c(c23)CCCC4)c1 do in these assays?
FLuc stim CS: 1; PPC-1+TRAIL kill: 6.4; FLuc inh counter: -4.2; TRAIL sens C8: -14.4

How did COc1ccc(-c2n(Cc3ccccc3)c3ccccc3[n+]2Cc2ccccc2)cc1 do in these assays?
FLuc stim CS: 1; PPC-1+TRAIL kill: 8.0; FLuc inh counter: -1.1; TRAIL sens C8: 24.6; PPC1 cytotox: 4.6

What do the screens show for `CCCN(CC1CC1)C(=S)Nc1ccc(C(C)=O)cc1`?
FLuc stim CS: 1.1; PPC-1+TRAIL kill: 13.2; FLuc inh counter: -6.0; TRAIL sens C8: 6.2

What do the screens show for `O=C(CN1C(=O)c2ccccc2S1(=O)=O)Nc1ccc(S(=O)(=O)N2CCCC2)cc1`?
FLuc stim CS: 1; PPC-1+TRAIL kill: 18.2; FLuc inh counter: 1.1; TRAIL sens C8: -31.8

How did CC(=O)N=c1sc2nc3ccccc3nc2n1N(C(C)=O)C(C)=O do in these assays?
FLuc stim CS: 1; PPC-1+TRAIL kill: -2.5; FLuc inh counter: 4.3; TRAIL sens C8: 15.5; PPC1 cytotox: -10.4

Results for CS/C(Nc1cc(Cl)ccc1Cl)=C(/C#N)C(=O)c1ccco1 ?
PPC-1+TRAIL kill: 21.1; TRAIL sens C8: 76.3*; PPC1 cytotox: 22.6

How did Cc1ccccc1N=CC1=C(O)c2ccccc2C1=O do in these assays?
FLuc stim CS: 0; PPC-1+TRAIL kill: 84.2*; FLuc inh counter: 96.1*; TRAIL sens C8: 90.0*; PPC1 cytotox: 82.2*

Results for COc1ccc(/C=C/c2cc(C(=O)O)c3ccccc3n2)cc1 ?
PPC-1+TRAIL kill: 95.5*; TRAIL sens C8: 94.5*; PPC1 cytotox: 95.5*

How did CC1CCc2c(sc(/N=C/c3ccco3)c2C(N)=O)C1 (centres undefined) do in these assays?
PPC-1+TRAIL kill: 48.8; TRAIL sens C8: 62.7*; PPC1 cytotox: 49.3

What do the screens show for `Cc1ccc(CNC(=O)CSc2ccc(-c3cccs3)nn2)cc1`?
FLuc stim CS: 1; PPC-1+TRAIL kill: 5.1; FLuc inh counter: -2.5; TRAIL sens C8: -2.1

How did COc1ccc(C)cc1Nc1nc(N)c2ccccc2n1 do in these assays?
TRAIL sens C8: -4.9

What do the screens show for `N/C(=N\OC(=O)c1ccc(Cl)cc1Cl)c1ccncc1`?
PPC-1+TRAIL kill: 4.0; TRAIL sens C8: 36.6

Results for Cn1c(=NC(=O)c2ccco2)sc2ccccc21 ?
FLuc stim CS: 0.1; PPC-1+TRAIL kill: 50.4*; FLuc inh counter: 86.0*; TRAIL sens C8: 58.8*; PPC1 cytotox: 53.3*

Results for CCP(=O)(CC)c1cccc(N)c1 ?
FLuc stim CS: 1; PPC-1+TRAIL kill: 1.3; FLuc inh counter: -4.5; TRAIL sens C8: -2.0

Results for COc1ccc(-n2nc(C(=O)NCC(=O)N3CCN(C)CC3)c3ccccc3c2=O)cc1OC ?
FLuc stim CS: 1; PPC-1+TRAIL kill: 4.0; FLuc inh counter: -2.1; TRAIL sens C8: 5.1

What do the screens show for `O=C(Nc1ccccc1C(=O)Nc1ccccc1C(=O)O)c1ccccc1`?
TRAIL sens C8: 18.7

What do the screens show for `Clc1ccccc1C=NNc1ccccn1`?
TRAIL sens C8: 11.8

Results for N/C(=N\OC(=O)c1ccc(Cl)cc1Cl)c1ccccc1 ?
FLuc stim CS: 0.1; PPC-1+TRAIL kill: 65.3*; FLuc inh counter: 94.9*; TRAIL sens C8: 93.9*; PPC1 cytotox: 61.7*

What do the screens show for `COC(=O)c1nc2ccc(N3CCOCC3)cc2c(C)c1C(=O)OC`?
FLuc stim CS: 0.1; PPC-1+TRAIL kill: 46.1; FLuc inh counter: 87.1*; TRAIL sens C8: 63.2*; PPC1 cytotox: 49.3

How did Cc1cccc2c(C(=O)N3CCCCC3)cc(-c3ccccc3)nc12 do in these assays?
TRAIL sens C8: 11.6

Results for COc1ccccc1CC(=O)Nc1ccc(C(=O)N2CCCCC2)cc1 ?
TRAIL sens C8: -14.0

Results for CCCCCC(=O)N1C[C@@H](n2cc(COC(=O)c3ccccc3)nn2)[C@H](O)C[C@@H]1c1ccc(Cl)cc1 ?
TRAIL sens C8: 15.9

Results for Cc1ccc(NC(=O)c2ccc3c(c2)OCCO3)cc1 ?
FLuc stim CS: 0.1; PPC-1+TRAIL kill: 56.3*; FLuc inh counter: 89.0*; TRAIL sens C8: 67.2*; PPC1 cytotox: 55.5*

What do the screens show for `CCOC(=O)c1cnc2c(-c3ccc(F)cc3)cnn2c1C(F)(F)F`?
FLuc stim CS: 1; PPC-1+TRAIL kill: -1.8; FLuc inh counter: -3.0; TRAIL sens C8: -1.5

How did Nc1ccc(-c2nc3cc([N+](=O)[O-])ccc3o2)cc1 do in these assays?
PPC-1+TRAIL kill: 23.4; TRAIL sens C8: 31.9

Screening data deposited in PubChem BioAssay by Sanford-Burnham Center for Chemical Genomics.
